In ChEMBL document CHEMBL3045365, “Chemical composition and antifungal activity of Salvia macrochlamys and Salvia recognita essential oils” (2006):

Experiments:
[1] = tested on: Colletotrichum gloeosporioides; experiment: Antifungal activity against Colletotrichum gloeosporioides assessed as growth inhibition at 4 uL in 2 mM acetone by direct bioautography; assay type: functional
Summary of the method: (§1)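 Standards applied at 2 mM in 4 μL acetone onto silica TLC plates and tested by direct bioautography against each Colletotrichum species. Activity read as clear inhibitory zone size (mm), reported as mean ± SEM. Technical-grade fungicides at 2 mM in 2 μL EtOH served as internal standards. Runs repeated multiple times in dose- and non-dose-response formats.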

Colletotrichum acutatum [2] = experiment: Antifungal activity against Colletotrichum acutatum assessed as growth inhibition at 4 uL in 2 mM acetone by direct bioautography; assay type: functional; summary of the method: as §1
Colletotrichum fragariae [3] = experiment: Antifungal activity against Colletotrichum fragariae assessed as growth inhibition at 4 uL in 2 mM acetone by direct bioautography; assay type: functional; summary of the method: as §1
Colletotrichum fragariae [4] = experiment: Antifungal activity against Colletotrichum fragariae assessed as growth inhibition at 2 uL in 2 mM EtOH by direct bioautography
Colletotrichum acutatum [5] = experiment: Antifungal activity against Colletotrichum acutatum assessed as growth inhibition at 2 uL in 2 mM EtOH by direct bioautography
[6] = tested on: Colletotrichum gloeosporioides; experiment: Antifungal activity against Colletotrichum gloeosporioides assessed as growth inhibition at 2 uL in 2 mM EtOH by direct bioautography

Row | Structure (SMILES) | inhibition zone (IZ) [1] | inhibition zone (IZ) (Colletotrichum acutatum [2]) | inhibition zone (IZ) (Colletotrichum fragariae [3]) | inhibition zone (IZ) (Colletotrichum fragariae [4]) | inhibition zone (IZ) (Colletotrichum acutatum [5]) | inhibition zone (IZ) [6]
1 | CC1(C)[C@H]2CC[C@]1(C)[C@H](O)C2 [(-)-BORNEOL] | 0 mm | 0 mm | 0 mm | – | – | –
2 | CC12CCC(CC1=O)C2(C)C (stereo not drawn) [CAMPHOR] | 0 mm | 0 mm | 0 mm | – | – | –
3 | CO/C=C(/C(=O)OC)c1ccccc1Oc1cc(Oc2ccccc2C#N)ncn1 [AZOXYSTROBIN] | – | – | – | 19.33 mm | 24.33 mm | 28.33 mm
4 | CC12CCC(CC1)C(C)(C)O2 [EUCALYPTOL] | 0 mm | 0 mm | 0 mm | – | – | –
5 | Cc1ccc(C(C)C)cc1O [CARVACROL] | 3.5 mm | 4.5 mm | 3.4 mm | – | – | –
6 | CCCCNC(=O)n1c(NC(=O)OC)nc2ccccc21 [BENOMYL] | – | – | – | 18.33 mm | 18 mm | 19.33 mm
7 | O=C1C2CC=CCC2C(=O)N1SC(Cl)(Cl)Cl (stereo not drawn) [CAPTAN] | – | – | – | 15 mm | 14.67 mm | 10.33 mm
8 | Cc1cc(C2CC2)nc(Nc2ccccc2)n1 [CYPRODINIL] | – | – | – | 30.33 mm | 29.33 mm | 29.33 mm
9 | CC1(C)C2CCC1(C)C(O)C2 (stereo not drawn) [BORNEOL] | 0 mm | 0 mm | 0 mm | – | – | –
10 | Cc1ccc(C(C)C)c(O)c1 [THYMOL] | 0 mm | 0 mm | 0 mm | – | – | –
11 | CC1(C)[C@H]2CC[C@]1(C)C(=O)C2 [(-)-CAMPHOR] | 0 mm | 0 mm | 0 mm | – | – | –
